Data taken from publication PMC11068522 (International Journal for Parasitology: Drugs and Drug …, 2024).
Like-named read-outs stand apart in the source and are kept apart here.

Experiments:
[1] = tested on: intraerythrocytic stage P. falciparum (strain 3D7); experiment: In vitro antiplasmodial SYBR Green I-based fluorescence assay, 96 h, strain 3D7; type: cell-based, Plasmodium falciparum; conditions: for inhibition: 3D7, read-out: inhibition of parasite proliferation at the single (highest) concentration tested; for IC50: 96 h
How it was run: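 Synchronous ring-stage parasites in O+ erythrocytes, 0.5% parasitemia and 1% hematocrit, in RPMI 1640 with HEPES, Glutamax, 11 mM glucose, 200 μM hypoxanthine, gentamicin and 0.6% Albumax II. […] Frozen at −80 °C, then SYBR Safe lysis (20 mM Tris pH 7.5, EDTA, saponin, Triton X-100). Fluorescence as % of untreated control; IC50 from four-parameter fit, mean ± SEM, n = 3.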

β-hematin formation = experiment: Detergent mediated β-hematin assay; type: biochemical; conditions: cell-free detergent mediated assay; Fig. S4
Solubility in DMSO = type: physicochemical; conditions: other compounds dissolved to 200 mM; these dissolved to between 10 and 100 mM
[2] = tested on: [Na^+]cyt of isolated trophozoite-stage 3D7 parasites (PfATP4); experiment: Cytosolic Na+ measurements; type: cell-based, Plasmodium falciparum; conditions: isolated 3D7 trophozoites; 13i 1 μM and 10 μM, cipargamin 50 nM; final 85–90 min
How it was run: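 Saponin-freed trophozoite-stage 3D7 parasites loaded with SBFI, in 96-well plates at 37 °C in saline (125 mM NaCl, 5 mM KCl, 1 mM MgCl2, 20 mM glucose, 25 mM HEPES, pH 7.1). Controls: DMSO solvent (0.1–0.2% v/v) and a PfATP4-inhibitor positive control. Final [Na+]cyt averaged over 85–90 min of exposure. Three independent experiments on separate days, mean + SEM, Dunnett's test versus DMSO.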

[3] = Plasmodium falciparum, 3D7, 96 h, read-out: IC50 (P. falciparum proliferation), strain 3D7

Structure (SMILES)	inhibition ([1]; Plasmodium falciparum)	IC50 [1, 3]	other results
S=C(Nc1ccccc1)c1nccc2ccccc12 [Compound 13d]	< 50%	–	–
COc1cc(C)ccc1NC(=O)c1ccc2ccccc2c1 [Compound 12b]	–	38 µM	effect on β-hematin formation (β-hematin formation): none
COc1cc(C)ccc1NC(=S)c1cnc2ccccc2c1 [Compound 13c]	> 50%	61 µM	solubility in DMSO (Solubility in DMSO): lower solubility
COc1cc(C)ccc1NC(=S)c1nccc2ccccc12 [Compound 13a]	< 50%	–	inhibition of proliferation of P. falciparum ([1]; at concentrations up to 200 μM, strain 3D7): ≤ 50%
CCN(CC)CCCC(C)Nc1ccnc2cc(Cl)ccc12 (stereo not shown) [chloroquine, Chloroquine, reference compound]	–	–	effect on β-hematin formation (β-hematin formation): inhibited
COc1cc(C)ccc1NC(=O)c1nccc2ccccc12.Cl [Compound 12j]	–	–	reduction of antiplasmodial activity relative to 12a ([1]; compared with isoquinoline carboxamide 12a, strain 3D7): about 2 fold; IC50 ([1]; read-out: IC50 (P. falciparum proliferation), strain 3D7): 136 µM
COc1cc(C)ccc1NC(=O)c1cnc2ccccc2c1 [Compound 12c]	–	62 µM	–
S=C(Nc1ccccc1)c1cccnc1 [Compound 13h]	< 50%	–	–
C[C@H]1Cc2c([nH]c3cc(Cl)c(F)cc23)[C@@]2(N1)C(=O)Nc1ccc(Cl)cc12 [cipargamin]	–	–	effect on [Na^+]cyt [2]: significant increase
COc1cc(C)ccc1NC(=S)c1ccc2ccccc2c1 [Compound 13b]	> 50%	23 µM	effect on β-hematin formation (β-hematin formation): none
COc1cc(C)ccc1NC(=O)c1nccc2ccccc12 [Compound 12a]	–	69 µM	solubility in DMSO (Solubility in DMSO): lower solubility
